From PubChem BioAssay
ASAP1 GAP inh – inhibitors of human ASAP1 ArfGAP activity. AID 624377. 360,000 tested, 0.19% active. inhibition, % at 16.5 µM. ASAP1-stimulated ARF1 GTP hydrolysis, GDP FP detection. Q9ULH1
LEDGF integ inh – blocks HIV-1 LEDGF/p75-dependent DNA integration; TR-FRET IN-LEDGF/p75 DNA integration, Eu/Cy5; inhibition, % at 3.7 µM; 370,000 tested, 0.64% active; AID 743269;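 active means inhibition above the screen-wide mean plus 3 SD, cut at about 13% in these data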;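 further: signal is the Cy5 over europium emission ratio at 671 and 618 nm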
MBD2 inh – blocks human MBD2 binding to methylated DNA; Q9UBB5; TR-FRET, MBD2 binding to methylated oligonucleotide; inhibition, % at 4.4 µM; 370,000 tested, 0.31% active; AID 686964; in the data active means inhibition above about 13%
TDP2 inh – blocks human TDP2 phosphodiesterase activity; 370,000 tested, 0.34% active; recombinant TDP2, T5PNP hydrolysis, p-nitrophenol absorbance 415 nm; inhibition, % at 12.8 µM;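 active means inhibition above the mean of all tested compounds plus 3 SD, set per campaign, cut at about 25% in these data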
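Test system: Human TDP2 enzyme | Reagent: 5 mM T5PNP | Compound dosing: 12.8 µM single point, 1% DMSO | Incubation: Enzyme reaction with compound for 2 h at 37 °C | Technique: p-Nitrophenol epi absorbance | Read-out: % inhibition relative to enzyme-containing and enzyme-free wells | Benchmarks: High control without enzyme, low control DMSO plus TDP2 | Replicates: Singlicate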
ARFGAP1 inh – inhibitors of rat ARFGAP1. Q62848. Arfgap1-stimulated ARF1 GTP hydrolysis, GDP FP detection. inhibition, % at 16.5 µM. 360,000 tested, 0.26% active. AID 651572;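 active means inhibition above a per-plate limit, mean inhibition of low control wells plus 3 SD, cut at about 25% in these data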
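Material: rat Arfgap1 GAP domain (His6, aa 1-136), purified enzyme. Also added: human ARF1(Δ1-17)-GTP substrate. Compound dosing: 16.5 µM single point, 1.26% DMSO. Timing: enzyme reaction 120 min at 25 °C after 20 min preincubation. Signal: GDP detection by fluorescence polarization. Read-out basis: percent inhibition of GAP-stimulated GDP formation, scaled between DMSO and no-Arfgap1 medians.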
UHRF1 MBD2 ctr – human UHRF1 methylated DNA binding inhibitors; Q96T88; UHRF1 binding to methylated oligo, TR-FRET; inhibition, % at 4.4 µM; 370,000 tested, 0.75% active; AID 687016; in the data active means inhibition above about 21%;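 further: UHRF1 SRA domain binding a hemimethylated CpG hairpin DNA probe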
TDP2 confirm – confirmation of human TDP2 inhibitors; shares compounds with TDP2 inh; recombinant human TDP2, absorbance read-out; inhibition, % at 12.8 µM; 1,100 tested, 22% active; AID 743263
Numbers stand for hits; 0 = inactive; - = no result shown. This is a sample that favours compounds with a hit; in the whole collection about 2% have one here. Unless noted, no stated cut-off is given here; in the data, active means inhibition above about 25%; inactive means the rest.

SMILES	ASAP1 GAP inh	LEDGF integ inh	MBD2 inh	TDP2 inh	ARFGAP1 inh	UHRF1 MBD2 ctr	TDP2 confirm
COc1cccc(NC(=O)N2CCCC2C(=O)NC23CC4CC(CC(C4)C2)C3)c1 (centres undefined)	0	0	0	33	0	0	0
COc1ccc(CN2CCCC(C(=O)N3CCCC3)C2)c(OC)c1 (centres undefined)	0	0	0	31	0	0	0
CCOC(=O)c1[nH]c(=O)[nH]c1CSc1nc(C)cc(C)n1	0	0	0	0	0	0	-
CC(=O)[C@@H]1[C@@H]2C(=O)N(Cc3ccccc3)C(=O)[C@@H]2C2c3ccccc3C=CN21 (some centres undefined)	0	0	0	0	0	0	-
CCCCNC(=O)C(=O)N/N=C/c1cccc(Br)c1	0	0	0	0	0	0	-
CC(C)CC(=O)N1CCc2cc(S(=O)(=O)N(C)Cc3ccco3)ccc21	-	0	0	0	-	0	-
COc1ccc(OC)c(C(c2c(C)[nH][nH]c2=O)c2c(C)[nH][nH]c2=O)c1	0	0	0	50	0	0	0
Cc1cc(O)c(C=Nc2ccc(N3CCOCC3)cc2)c(C)c1Cl	0	0	0	37	0	0	0
Cc1ccccc1CN1CCCCC(NC(=O)c2ccc(Br)cc2)C1=O (centres undefined)	-	0	0	0	-	0	-
CC1(C)Cc2ccccc2C2=NNC(=O)C2=N1	0	0	0	28	0	0	34
CN(C)CCOC(=O)c1ccc2[nH]c3c(c2c1)CSCC3	0	0	0	25	0	0	0
Nc1ccc(OC(=O)Nc2ccc(O)cc2)cc1	0	0	0	30	0	0	0
CCCCOCCCNC(=O)C[C@@H]1C(=O)N(Cc2ccc(OC)cc2)C2=CCN(C(=O)OC(C)(C)C)C[C@]21C(=O)OCC	-	0	0	0	-	0	-
Cc1ccccc1C(=O)Nc1cccc(NC(=O)c2cccnc2)c1	0	0	0	25	0	0	0
CCN1CCN(CC#CCOc2ccccc2OC)CC1	0	0	0	29	0	0	0
Clc1cccc(CON/C=N/c2ncnc3sccc23)c1	0	0	0	0	0	0	-
O=C(COc1ccccc1F)Nc1ccc2[nH]c(=O)[nH]c2c1	0	0	0	28	0	0	0
Cc1cc(C)c(S(=O)(=O)N2CCN(C(=O)c3ccc4c(c3)OCO4)CC2)c(C)c1	0	0	0	29	0	0	0
CCOc1ccc2[nH]c3c(NCCO)ncnc3c2c1	0	0	0	27	0	0	0
O=C(O)COCC(=O)Nc1cc(C(F)(F)F)cc(C(F)(F)F)c1	0	0	0	26	0	0	0
O=C(NCc1ccc(C(F)(F)F)cc1)C1CC(c2ccc(C(F)(F)F)cc2)=NO1 (centres undefined)	0	0	0	0	0	0	-
CC(C)CN1C(=O)C[C@]2(C(=O)N(C)c3ccc(NS(=O)(=O)c4ccc(F)cc4)cc32)C1c1ccccc1 (some centres undefined)	-	0	0	0	-	0	-
Cc1cnc(C(=O)OCC(=O)NC2CCCCC2)cn1	0	0	0	0	0	0	-
Cc1cc(C)cc(NC(=O)c2ccc(NC(=O)c3ccco3)cc2)c1	0	0	0	0	0	0	-
CC(=O)N1CCc2cc(S(=O)(=O)NC3CCN(C(=O)CCl)CC3)ccc21	-	0	0	0	-	0	-
SMILES	ASAP1 GAP inh	LEDGF integ inh	MBD2 inh	TDP2 inh	ARFGAP1 inh	UHRF1 MBD2 ctr	TDP2 confirm
CC(C)(C)C(=O)NC1CCCCN(Cc2cccc(C(F)(F)F)c2)C1=O (centres undefined)	-	0	0	0	-	0	-
Cc1[nH]n(-c2ccccc2)c(=O)c1S(=O)(=O)c1ccccc1	0	0	0	49	0	0	0
Oc1ccc(NCc2ccc(OCc3ccccc3)cc2)cc1	0	0	0	34	0	0	39
CCn1c(CNC(=O)c2cccs2)nnc1SCC(=O)Nc1cc(Cl)ccc1C	0	0	0	0	0	0	-
CCOC(OCC)P(=O)(CNC(c1ccccc1)(c1ccccc1)c1ccccc1)OCC (centres undefined)	-	0	0	0	-	0	-
O=C1/C(=C/c2ccco2)CCc2ccccc21	0	0	0	0	0	0	-
COC(=O)c1ccc(-c2ccc(C(c3c(C)[nH][nH]c3=O)c3c(C)[nH][nH]c3=O)o2)cc1	0	0	0	26	0	0	25
CCOc1ccccc1NC(=O)c1cc(S(=O)(=O)NCc2ccco2)ccc1F	0	0	0	26	0	0	0
O=C(CSc1nnc(COc2ccc(Cl)cc2)n1Cc1ccco1)Nc1ccc(OCc2ccccc2)cc1	-	0	0	0	-	0	-
C=CCn1c(SCc2c(F)c(F)c(F)c(F)c2F)nc(O)cc1=O	0	0	0	43	0	0	0
O=C(CCCC(=O)NC1CCCC1)NC1CCCC1	0	0	0	0	0	0	-
CCCCCOc1ccc(CSCCNC(=S)Nc2ccccc2)cc1	0	0	0	37	0	0	0
Cc1[nH][nH]c(=O)c1C(c1ccc(-c2ccccc2C(=O)O)o1)c1c(C)[nH][nH]c1=O	0	0	0	45	0	0	39
Cc1cccc(CN2CCSCC2)c1	0	0	0	27	0	0	0
N#CCc1cnc2ccccc2n1	0	0	0	28	0	0	0
Cc1ccccc1-c1cc2nc(NCc3ccncc3)n(C)c(=O)c2s1	0	0	0	0	0	0	-
CC(C(=O)NC1C=CS(=O)(=O)C1)N1C(=O)/C(=C/c2cccc(Cl)c2)SC1=S (centres undefined)	0	0	0	27	0	0	0
COC(=O)C1C2CC3c4[nH]c5cc(OC)ccc5c4CCN3CC2CC(OC2CCCCO2)C1OC (centres undefined)	0	0	0	0	0	0	-
Cc1ccc(Cl)cc1NS(=O)(=O)c1cn(C)nc1C	0	0	0	25	0	0	0
COc1ccccc1/C=N/Nc1cc(C)nc2ccc(C)cc12	0	0	0	0	0	0	-
COC(=O)[C@H](C(C)C)N(CCc1cn(Cc2ccc(C)cc2)nn1)S(=O)(=O)c1ccc(F)cc1Br	-	0	0	0	-	0	-
COC(=O)[C@]12C[C@H](CC(=O)N3CCN(C(=O)c4ccco4)CC3)C(=O)N(CCC3=CCCCC3)C1=C[C@H](C1CCCC1)O[C@@H]2C	-	0	0	0	-	0	-
CCC[C@H]1[C@@H](OC(=O)NC2CCC2)CC[C@@]23CCCN2C(=O)CCC[C@@H]13	-	0	0	0	-	0	-
Cc1noc(C)c1S(=O)(=O)N1CCCC(C(=O)NCc2ccccc2Cl)C1 (centres undefined)	0	0	0	27	0	0	0
COc1ccc(S(=O)(=O)N2CCCC(C(=O)NCC3CCCO3)C2)cc1Cl (centres undefined)	0	0	0	0	0	0	-
COc1ccccc1N1CCN(C(=O)COc2cc(C)ccc2C)CC1	0	0	0	0	0	0	-
c1ccc(-c2c[nH]c3ccc(OCc4ccc5ccccc5n4)c(-c4ccccc4)c23)cc1	-	0	0	0	-	0	-
